Data from paper PMC8429223 (Biomedicine & pharmacotherapy = Biomedecine & …, 2021).

How the values were obtained:
primary ALL-5 cells = assay: MTT cell viability assay, primary ALL-5; assay type: cell-based; settings: Homo sapiens, ALL5, 120 h, read-out: ALL-5 IC50
How it was run: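 Primary ALL-5 cells (patient bone-marrow-derived) were kept in supplemented IMDM at 1–3 x 10⁶ cells ml⁻¹ and plated at 10⁵ cells/well. They were treated 120 h with a test compound series or 0.1% DMSO. MTT (5 mg ml⁻¹) was added for 24 h at 37°C, then 10% SDS in 0.01 M HCl for a further 24 h; absorbance 540 nm. IC50 by non-linear regression; mean ± SD (n = 4).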

MCF 10A cells = assay: MTT cell viability assay, MCF 10A; assay type: cell-based; settings: Homo sapiens, 96 h, read-out: MCF 10A IC50
How it was run: (§1)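 Cells were seeded in complete medium, MDA-MB-231 at 2 x 10³ and MCF 10A at 2 x 10⁴ cells/well. After 24 h they were exposed to test compound up to 10 μM, or 0.1% DMSO, for 72 h (MDA-MB-231) or 96 h (MCF 10A). MTT (5 mg ml⁻¹) was added for 4 h at 37°C, 5% CO₂, then formazan was dissolved in DMSO with 10 min shaking and read at 540 nm. IC50 by non-linear regression; mean ± SD (n = 4).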

MDA-MB-231 cells [1] = assay: Colony formation assay; assay type: cell-based, human
How it was run: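 MDA-MB-231 cells were seeded at 1.5 x 10⁵/well and left 48 h to attach. After medium change, cells were exposed to test compound or 0.1% DMSO for 6–72 h. They were then harvested and re-plated at 250 cells/well (n=6) in compound-free medium for 13 days. Staining was 0.5% crystal violet in methanol, 40 min at RT. Colonies of ≥25 cells were counted by hand and expressed as % of vehicle; one-way ANOVA.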

MDA-MB-231 cells [2] = assay: Cell cycle / sub-G1 DNA analysis by flow cytometry; assay type: cell-based, human; settings: 30 μM SAL, 24 h (20 μM not significant)
[3] = test system: CD44+/CD24-/low cells of MDA-MB-231 organoids; assay: CD44/CD24 cell surface markers by flow cytometry, organoids; assay type: cell-based, human; settings: 2.5 μM 1 or 0.5 μM 17, 48 h
How it was run: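 MDA-MB-231 organoids were made from 20 μl droplets of 1:4 complete Mammocult:Matrigel holding 10⁴ cells each. Droplets were set 1 h at 37°C, grown static 4 days with half-medium feeds every other day, then shaken at 90 rpm. One dissected organoid per 1 ml Mammocult was treated 48 h (vehicle 0.1% DMSO), then dispersed in enzyme-free dissociation buffer with 0.2% NDA. Cells were stained with FITC-anti-CD24 (1:100) and PE-anti-CD44 (1:200) for 30 min in the dark, then PI/RNase. Viable PI-negative cells were gated against isotype control; mean ± SD (n=3).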

[4] = test system: Bak and LC3-II in MDA-MB-231 cells; assay: Immunoblot analysis, cell monolayer; assay type: cell-based, human
How it was run: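 Monolayers of MDA-MB-231 (2.2 x 10⁶ cells/100 mm dish) were treated 24 or 48 h with test compound or 0.1% DMSO, ± 100 μM Z-VAD-FMK. Cells were trypsin-harvested, snap-frozen and lysed in 25 mM HEPES pH 7.5, 300 mM NaCl, 0.1% Triton X-100 with protease/phosphatase inhibitors. Blots were blocked in 5% milk/TBS-T 1 h at RT, then probed overnight at 4°C: Bak and LC3B 1:1000, GAPDH 1:10000 loading control; HRP anti-rabbit 1:5000. Band intensities were normalised to GAPDH as fold of control; mean ± SD (n=3).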

[5] = test system: EMT marker mRNA in MDA-MB-231 cells; assay: qRT-PCR analysis of EMT markers; assay type: cell-based, human; settings: ½ IC50, 24 h, vs untreated controls
How it was run: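 MDA-MB-231 cells (0.7–2.2 x 10⁶ per 100 mm dish) were exposed 24 h to test compound or 0.1% v/v DMSO vehicle. Cells were trypsin-released and washed in PBS before RNA work. Transcript levels were measured by qRT-PCR and calculated relative to GAPDH by the ΔΔCt method; unpaired t test with Welch's correction.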

breast CSCs = settings: cited from earlier work
[6] = doses of 200–250 μg kg−1; cited from earlier work
MDA-MB-231 cells [7] = assay: MTT cell viability assay, MDA-MB-231; assay type: cell-based, human; settings: single agent, MDA-MB-231, MTT
How it was run: as §1

Compound	IC50 (primary ALL-5 cells)	IC50 (MCF 10A cells)	inhibition of colony growth (MDA-MB-231 cells [1]; 48 h treatment at ½ IC50)	inhibition of colony growth (MDA-MB-231 cells [1]; 72 h treatment at ½ IC50)	sub-G1 DNA content (MDA-MB-231 cells [2])	percentage of CD44+/CD24-/low cells [3]	LC3-II (14 kDa) expression vs. untreated control ([4]; 5 x IC50 (25 μM 1, 14 μM 2, 5 μM 17), 24 h)	Bak expression vs. control ([4]; 5 x IC50, 24 h and 48 h, monolayer)	E-cadherin mRNA [5]	Snail-2 mRNA [5]	Vimentin mRNA [5]	potency in reducing viability of breast CSCs relative to paclitaxel (breast CSCs)	tolerability in cancer patients [6]	IC50 (MDA-MB-231 cells [7])
CC[C@@H](C(=O)[C@@H](C)[C@@H](O)[C@H](C)[C@@H]1O[C@@H]([C@@H](CC)C(=O)O)CC[C@@H]1C)[C@H]1O[C@]2(C=C[C@@H](O)[C@]3(CC[C@@](C)([C@H]4CC[C@](O)(CC)[C@H](C)O4)O3)O2)[C@H](C)C[C@@H]1C [SAL (1), salinomycin]	5.8 ± 1.7 µM	0.1 ± 0.02 µM	84%	90%	statistically significant sub-G1 DNA content	modest, but significant reduction	significant upregulation	very modest, but statistically significant, increase	downregulated	upregulated	upregulated	~100 times	well tolerated	
O=C(NO)c1ccccc1 [benzhydroxamic acid]														142 µM
